Measurements taken from publication PMC9582641 (Molecular Biology of the Cell, 2022).
Where no end group is shown, it is not given here. [ ]: non-standard residue; d: D form. Lys(Me3) = C[N+](C)(C)CCCC[C@H](N)C(=O)O; pT = C[C@@H](OP(=O)(O)O)[C@H](N)C(=O)O; Lys(Me2) = CN(C)CCCC[C@H](N)C(=O)O; Lys(Me) = CNCCCC[C@H](N)C(=O)O

System: U2OS cells
Experiment: Histone H3K4ac immunoblot in U2OS cells after HAT inhibition or Tip60 depletion
Assay type: cell-based
Conditions: U2OS cells, anti-H3K4ac immunoblot
Outline: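 Asynchronous and nocodazole-arrested mitotic U2OS cells were treated with the Tip60 acetyltransferase inhibitor Nu9056 for 1 h. Separately, U2OS cells engineered for doxycycline-induced shRNA against Tip60 were depleted of Tip60. Histone H3 K4 acetylation was read by immunoblot with anti-H3K4ac antibody at 1:1000.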

Row | Molecule | H3K4ac level
1 | Clc1ccc(-c2csc(NN=C3CCCC3)n2)cc1 [CTPH2] | not GCN5 (CTPH2) or p300/CBP (Inhibitor VI) resulted in decreased H3K4ac levels
2 | c1cc(SSc2ccns2)sn1 [Nu9056] | resulted in decreased H3K4ac levels

Same assay, conditions: mitotic U2OS cells; nocodazole arrested, Nu9056 for 1 h; immunoblot

Row | Molecule | H3K4ac level in mitotic cells
3 | c1cc(SSc2ccns2)sn1 [Nu9056] | also sensitive to the Tip60 inhibitor

System: U2OS cells
Experiment: Aurora B at centromeres of interphase
Assay type: cell-based
Conditions: interphase (S/G2) cells, immunofluorescence, ACA mask

Row | Molecule | Aurora B localization at centromeres in interphase cells
4 | c1cc(SSc2ccns2)sn1 [Nu9056] | leads to Aurora B localization at centromeres in interphase (S/G2) cells

Target: hSurvivin (Homo sapiens, UniProt O15392)
Sequence (O15392 whole entry): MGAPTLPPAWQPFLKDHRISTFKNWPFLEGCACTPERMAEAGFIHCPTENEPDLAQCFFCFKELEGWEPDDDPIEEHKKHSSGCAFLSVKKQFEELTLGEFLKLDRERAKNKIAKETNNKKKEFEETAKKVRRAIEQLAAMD
Experiment: not given
Conditions: ITC, pH 7.2, 25°C; ref Niedzialkowska et al. (2012); cited from earlier work

Row | Molecule | –TΔS
5 | H3T3ph(1-12): histone H3 residues 1-12 with T3 phosphorylation; values from Niedzialkowska et al. (2012) | –2800 cal/mol
6 | H3(1-12): first 12 amino acids of histone H3; values from Niedzialkowska et al. (2012) | –4040 cal/mol

Target: human Survivin (hSurvivin) (human, UniProt O15392 1-142)
Sequence (O15392 whole entry): as above
Experiment: ITC
Conditions: not given

Row | Molecule | dH [cal/mol] | stoichiometry N
7 | AR[pT]K(Ac)QTARKSTG (peptide, UniProt P68431 2-13, looked up) [histone H3 peptide H3T3phK4ac(1-12)] | -7300 ± 100 | 0.965 ± 0.009
8 | ART[Lys(Me3)]QTARKSTG (peptide, UniProt P68431 2-13, looked up) [histone H3 peptide H3K4me3(1-12)] | -6000 ± 700 | 0.83 ± 0.07
9 | AR[pT][Lys(Me)]QTARKSTG (peptide, UniProt P68431 2-13, looked up) [histone H3 peptide H3T3phK4me1(1-12)] | -4692 ± 26 | 1.03 ± 0.005
10 | ART[Lys(Me)]QTARKSTG (peptide, UniProt P68431 2-13, looked up) [histone H3 peptide H3K4me1(1-12)] | -2680 ± 60 | 1.08 ± 0.012
11 | ART[Lys(Me2)]QTARKSTG (peptide, UniProt P68431 2-13, looked up) [histone H3 peptide H3K4me2(1-12)] | -2610 ± 40 | 0.899 ± 0.01
12 | AR[pT][Lys(Me2)]QTARKSTG (peptide, UniProt P68431 2-13, looked up) [histone H3 peptide H3T3phK4me2(1-12)] | -6250 ± 60 | 0.873 ± 0.004
13 | AR[pT][Lys(Me3)]QTARKSTG (peptide, UniProt P68431 2-13, looked up) [histone H3 peptide H3T3phK4me3(1-12)] | -4630 ± 90 | 1.21 ± 0.02

System: U2OS cells
Experiment: not given
Assay type: cell-based
Conditions: HDAC3 shRNA, immunofluorescence

Row | Molecule | Aurora B at centromeres after HDAC3 depletion
14 | shHDAC3: HDAC3 shRNA targeting sequence AGAAGTCCACTACCTGGTT (the letters are possibly those of the target site) | most of the Aurora B remains on noninner centromeric (chromosome arm) regions after HDAC3 depletion
